Bioassay records: PubChem, several laboratories
In the library only some 3.8% were active in any assay of this set; here they are far more common.
Yeast lifespan up = extends the lifespan of yeast; inhibition of the nicotinamide effect, % at 10 µM; AID 775; S. cerevisiae growth with nicotinamide, OD615; deaD strain in restrictive glucose medium; actives 0.68% (n = 130,000);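 active = inhibition above a set limit, placed 3 SD over the median of all compounds, cut at about 26% in these data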;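 also: 0% = nicotinamide-treated wells and 100% = cells grown without nicotinamide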
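Buffer or medium: CSMM-D glucose medium, restrictive; test system: modified budding yeast, DeaD strain; compound: single dose 10 µM compound, 0.25% DMSO; schedule: culture preincubation 4 h, compound exposure 48 h, both 30 °C; detection: optical density (absorbance) at 615 nm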
Yeast growth inh = chemicals that inhibit yeast BB579 growth in restrictive medium (lifespan-shortening candidates); S. cerevisiae BB579 growth, OD615, 48 h; inhibition, % at 10 µM; actives 0.51% (n = 140,000);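 active = inhibition above a set limit, 3 SD over the mean compound inhibition, cut at about 44% in these data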
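controls = amphotericin B 10 µg/mL, positive | assay system = DeaD yeast strain BB579 | schedule = 48 h compound exposure at 30 °C after 4 h preincubation | detection = OD615 turbidity measurement | medium = restrictive CSMM-D medium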
Measles CPE = protection of cells from measles virus; actives 1.5% (n = 140,000); AID 841; protection (pct of control), % at 4 µM; Measles virus-infected cells, CPE protection, absorbance; in the data active = protection mostly above about 24%, no sharp cut-off; inactive = mostly below about 26%
SDO1 yeast rescue = sdo1-depleted yeast growth rescue. S. cerevisiae sdo1-depleted JHY4D growth rescue, OD600 30 h; hits give high values; pdr5 snq2 efflux-pump mutant strain. z-score at 10 µM. actives 0.21% (n = 140,000). AID 817;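 active = z-score above 3 at both the 24 hr and the 30 hr optical density reads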;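 also: z-score against mean and SD of all compound wells on the same plate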
RAM network inh = blocks the yeast RAM network | inhibition, % at 50 µM | actives 1.8% (n = 190,000) | S. cerevisiae dse1pr::URA3 reporter, 5-FOA growth OD615, 2 d; analog-sensitive cbk1-as2 kinase mutant strain;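 active = inhibition above a set limit, 3 SD over mean compound inhibition, cut at about 8.4% in these data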;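 also: 0% = DMSO-only wells with no growth and 100% = 10 µM 1-NA-PP1 full growth; inhibition rescues growth on 5-FOA so higher OD means more RAM inhibition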
* = called active by the depositor; x = not tested or not shown.

SMILES	Yeast lifespan up	Yeast growth inh	Measles CPE	SDO1 yeast rescue	RAM network inh
O=C(O)C(Cc1ccccc1)N1C(=O)/C(=C/c2ccccc2)SC1=S (stereo not given)	33*	-36	3	0.23	5
Nc1ccc(-n2nnnc2CN2CCOCC2)cc1	5	-49	43*	-0.02	0
CC(=O)N1c2ccccc2C2(O)N=C(C)SC12 (stereo not given)	4	62*	35	0.55	0
O=C(COC(=O)c1cccs1)NCc1ccc2c(c1)OCO2	-13	-78	97*	0.23	1
COc1ccc(Cn2c(C3CC3)nc3ccc(NC(C)=O)cc3c2=O)cc1	6	-42	9	-0.86	10*
CCCSc1nnc(NC(=O)Nc2ccc(F)cc2)s1	5	-38	43*	-0.92	1
C=CCn1c(SCC(=O)N2CC(=O)Nc3ccccc32)nc2scc(-c3cccs3)c2c1=O	-1	-40	81*	-1.1	8
O=C(NCc1ccccc1)c1cc[n+](Cc2ccccc2)cc1	x	x	x	x	1
CCn1c(/N=C/c2ccccc2NS(=O)(=O)c2ccc(C)cc2)nc2ccccc21	50*	-5	66*	-1.8	0
Cc1cc(C(=O)N2CCN(Cc3ccc4c(c3)OCO4)CC2)cs1	-14	-1	11	-0.4	-1
CCOc1ccccc1N1CCN(C(=O)C(Sc2ccccc2)c2ccccc2)CC1 (stereo not given)	20	-29	8	-0.99	6
O=C(NC1CCCCC1)NC1CC2CCC(C1)N2C(=O)NCc1ccccc1 (stereo not given)	-6	-21	12	0.87	-1
COc1cccc(-c2nc(C(N)=O)c3[nH]c(=O)n(-c4ccccc4)c3n2)c1OC	0	-39	21	-0.34	4
Cc1cccc(CSc2cccc3cccnc23)c1	-12	96*	4	-1.4	-1
CCCCCCc1ccc(-c2ncc(N)cn2)cc1	-31	97*	8	-2.9	1
O=C(CSc1nc2ccccc2s1)Nc1ccc(Cl)c(S(=O)(=O)N2CCOCC2)c1	3	-51	22	-0.17	9.9*
Cc1ccc(NC(=O)CN(C)CC(=O)Nc2ccc(N3CCOCC3)cc2)c([N+](=O)[O-])c1	3	-25	5	0.33	5
Cc1ccc2c(N)c(C(=O)N(c3ccccc3)c3ccccc3)sc2n1	x	-7	3	-1.3	2
O=C(N/C(=C\c1cccc([N+](=O)[O-])c1)C(=O)N1CCOCC1)c1ccc([N+](=O)[O-])cc1	x	x	x	x	1
COc1cc(/C=N/NC(=O)c2ccc(COc3ccccc3Cl)o2)cc(Br)c1O	4	-63	5	0.74	6
O=C(OCC(F)(F)C(F)F)c1ccccc1C(=O)Oc1ccc(F)cc1F	-12	-23	2	-0.5	5
O=C(Cn1c(=O)oc2cc(S(=O)(=O)N3CCCCCC3)ccc21)NC1CCCCC1	-10	-24	5	1.6	8.8*
O=C(Cc1ccc(-n2c(=O)[nH]c3ccsc3c2=O)cc1)N1CCN(c2ccc(Cl)cc2)CC1	3	-26	17	0.33	8.4*
CCNC(=S)N/N=C/c1sccc1C	x	x	x	x	0
CC(=O)OC(C(=O)NCCN1CCOCC1)c1c(F)cccc1F (stereo not given)	x	x	x	x	0
SMILES	Yeast lifespan up	Yeast growth inh	Measles CPE	SDO1 yeast rescue	RAM network inh
CCc1ccc(NC(=S)N2CCN(c3cccc(OC)c3)CC2)cc1	x	x	x	x	4
Cn1c(Cc2ccccc2)nnc1SCc1ccc(C(=O)O)cc1	5	-7	10	0.56	1
CN(C)C=NC(=O)c1ccc(N2CCN(c3ncc(C(F)(F)F)cc3Cl)CC2)cc1	-11	9	5	-1.1	9.0*
Cc1cccc2sc(NNC(=O)c3ccc4c(c3)OCCO4)nc12	-5	10	37*	-0.67	-1
O=C(Cn1c(=O)oc2cc(S(=O)(=O)N3CCc4ccccc43)ccc21)NC1CCCC1	-11	-48	15	-0.08	3
CN(C)CCCOC(=O)COc1ccc(C(C)(C)C)cc1	-2	7	25*	-0.12	0
CCCn1c(N)c(Br)c(=O)[nH]c1=O	5	4	45*	0.02	0
CSc1ccccc1NC(=O)Cn1c(-c2cscn2)nc2ccccc21	-10	-82	96*	-1	2
CCC(CC)N=C1NS(=O)(=O)c2cc([N+](=O)[O-])ccc21	x	x	x	x	2
Cc1ccc(OCCN2C(=O)C(=O)c3cccc(C)c32)cc1	x	x	x	x	2
Cc1c(N=Nc2c(-c3ccc([N+](=O)[O-])cc3)[nH]n(C(N)=S)c2=O)cccc1[N+](=O)[O-]	x	x	x	x	11*
Cc1nonc1CC(=O)N1CCCC(C(=O)c2cccc(C(F)(F)F)c2)C1 (stereo not given)	x	x	x	x	1
c1ccc(C2=Nn3c(nnc3-c3cc(-c4ccccc4)n[nH]3)SC2)cc1	-4	-4	9	-1.3	8.6*
CCc1ccccc1NS(=O)(=O)c1ccc2c(c1)NC(=O)CC(=O)N2	3	-25	37*	2	2
C/C(=N\NC(N)=S)C1(C)CCCCC1	1	-4	3	-1	2
Cc1cc(C)c[n+](-c2[nH]c(=O)sc2/C=N/N=C(\N)[S-])c1	x	x	x	x	2
Cn1c(=O)[nH]c(NC2CCCCC2)c(N=O)c1=O	-3	-16	41*	1.4	-1
CCOC(=O)C1(CCc2ccccc2)CCN(C(=O)Cc2nonc2C)CC1	x	x	x	x	2
O=C(Cc1cccs1)NCCSc1c(-c2ccc(Cl)cc2)[nH]c2ccccc12	8	-24	12	-0.42	8.9*
O=C(O)c1ccc(S(=O)(=O)Nc2ccc(O)c(Sc3nc4ccccc4s3)c2)cc1	x	x	x	x	9.8*
CCC(C)n1c(SCc2ccc([N+](=O)[O-])cc2)nc2ccsc2c1=O (stereo not given)	1	-10	9	-0.61	9.6*
CN=c1scc(C)n1/N=C/c1ccc(O)cc1	-14	-59	8	0.41	4
CCN1C(=O)/C(=C/c2cc(C)n(C)c2C)SC1=Nc1ccc(OC)cc1	-4	-31	6	-0.06	4
Cc1cccc(C(C)(C)C)c1OCCn1ccnc1	7	-8	26*	-1.8	1
CC(C)(C)C(=O)[C@H]1[C@H](c2ccccc2)[C@@]2(N=C(c3ccccc3)OC2=O)C2c3ccccc3C=NN21 (stereo not given in full)	11	-64	15	0.33	4
CCCCC(C)(O)C/C=C/[C@H]1[C@H](O)CC(=O)[C@@H]1CCCCCCC(=O)OC (stereo not given in full)	32*	-39	48	0.2	1
